This passage reports Activity results from ChEMBL document CHEMBL1152172, “Synthesis and biological activities of novel nonpeptide angiotensin II receptor antagonists based on benzimidazole derivatives bearing a heterocyclic ring” (Bioorg Med Chem, 2008).

For test [1], the system named is Canis familiaris. Briefly: Antihypertensive activity against angiotensin II-induced pressor response in conscious normotensive Beagle dog assessed as rate of change of mean arterial blood pressure at 2.13 mg/kg, po after 1 hr. It counts as functional, Canis lupus familiaris, Artery. In outline:
(§1)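 Conscious normotensive Beagle dogs, 6–7 per group. Baseline BP and heart rate recorded once stable, then test compound given orally at 2.13 mg/kg. BP and heart rate read 1 h after dosing, then AngII 0.45 µg/kg iv, with waveforms recorded 1 min after injection. Values given as rate of change relative to pre-model baseline (100%), with SEM.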

In test [2] the test system is Canis familiaris. Put plainly: Antihypertensive activity against angiotensin II-induced pressor response in conscious normotensive Beagle dog assessed as rate of change of mean systolic blood pressure at 2.13 mg/kg, po after 1 hr. It counts as functional, Canis lupus familiaris, Artery. In outline: as §1
Test [3] deals with Canis familiaris. Briefly: Antihypertensive activity against angiotensin II-induced pressor response in conscious normotensive Beagle dog assessed as rate of change of mean diastolic blood pressure at 2.13 mg/kg, po after 1 hr. It counts as functional, Canis lupus familiaris, Artery. In outline:
as §1

Test [4] concerns Canis familiaris. Briefly: Antihypertensive activity against angiotensin II-induced pressor response in conscious normotensive Beagle dog assessed as decrease in basal heart rate at 2.13 mg/kg, po after 1 hr. The settings on record: Canis lupus familiaris. Also on record: dose 2.13 mg/kg. It counts as functional, organism-based. In outline: as §1

Each structure is given as a SMILES string. Activity calls are given as the source filed them. The rule behind the calls is not given here.

With `CCCc1nc2c(C)cc(-c3nc4ccccc4n3C)cc2n1Cc1ccc(-c2ccccc2C(=O)O)cc1`, the Activity in the test with Canis familiaris [1] is 96.13%; with Canis familiaris [2] it was 95.78%; in the test on Canis familiaris [3], 96.15%.
For the molecule `CCCc1nc2c(C)cc(-c3nc4ccccc4n3C)cc2n1Cc1ccc(-c2ccccc2-c2ncc(Cl)[nH]2)cc1`, the Activity amounted to 95.43% in the test with Canis familiaris [1], 95.75% in the test on Canis familiaris [2] and 95.28% in the test on Canis familiaris [3]. In addition, in the test on Canis familiaris [4], the result was Active.
For `CCCc1nc2c(C)cc(-c3nc4ccccc4n3C)cc2n1Cc1ccc(-c2ccccc2C2=NCCN2)cc1`, in that order: 97.43%, 96.75%, 95.28% and “Active”.
Take `CCCc1nc2c(C)cc(-c3nc4ccccc4n3C)cc2n1Cc1ccc(-c2ccccc2-c2ncc[nH]2)cc1`: the Activity was 98.11% in the test on Canis familiaris [1], 98.67% in the test with Canis familiaris [2] and 97.96% in the test on Canis familiaris [3]. The result with Canis familiaris [4] was Active.
For `CCCc1nc2c(C)cc(-c3nc4ccccc4n3C)cc2n1Cc1ccc(-c2ccccc2-c2ncn[nH]2)cc1`, in that order: 103.37%, 103.8%, 103.14% and “inactive”.
